ChEMBL document CHEMBL3763097, “Synthesis and biological evaluation of 5,10-dihydro-11H-dibenzo[b,e][1,4]diazepin-11-one structural derivatives as anti-cancer and apoptosis inducing agents” (Eur J Med Chem, 2016)

Columns and labels:
A549 [1] = experiment: Cell cycle arrest in human A549 cells assessed as accumulation at S phase at 1 uM after 24 to 48 hrs by propidium iodide staining based flow cytometry (reference value: 18.3%); format: functional
Method in brief: (§1)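 Cells were seeded at 1×10^6 per well and treated 24 h later with 0.5, 1 or 2 µM compound; DMSO-treated cells served as control. Methods give harvest at 48 h (floating plus trypsinised cells); the figure legend says 24 h. Cells were fixed in 70% ethanol for 30 min at 4 °C and stained with PI, Triton X-100 and RNase A for 15 min in the dark. 10000 events were counted by flow cytometry.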

[2] = Cytotoxicity against human U87MG cells assessed as growth inhibition after 72 hrs by MTT assay; format: functional, cell-based, U-87MG ATCC; conditions: U-87 MG
Method in brief: (§2)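 Cells in RPMI 1640 (PC-3, A549, MDA-MB-231) or DMEM (U87MG, MCF-7) with 10% FBS, passages 4-10, were seeded at 3000-5000 per well and left 24 h. Compounds in DMSO/medium were added for 72 h; DMSO served as control. MTT (5 mg/mL) was added for 4 h and formazan dissolved in DMSO. Absorbance was read at 570 nm minus 630 nm. % inhibition was taken versus DMSO, with IC50 by probit; mean ± SD of three experiments in triplicate.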

A549 [3] = experiment: Antimigratory activity in human A549 cells at 0.5 to 2 uM measured after 24 to 48 hrs by wound healing assay; format: functional, cell-based
Method in brief: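 Wound-healing assay. Cells were seeded at 5×10^5 per well and grown 24 h to a confluent monolayer, then scratched once across the middle with a sterile pipette tip and washed twice with PBS. Compound was added at 0.5, 1 and 2 µM. Wound closure was photographed by phase-contrast microscopy at 0, 24 and 48 h in three or more random fields.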

MDA-MB-231 [4] = experiment: Cell cycle arrest in human MDA-MB-231 cells assessed as accumulation at G0/G1 phase at 2 uM after 24 to 48 hrs by propidium iodide staining based flow cytometry (reference value: 74.4%); format: functional; method in brief: as §1
MDA-MB-231 [5] = experiment: Cell cycle arrest in human MDA-MB-231 cells assessed as accumulation at G2/M phase after 24 to 48 hrs by propidium iodide staining based flow cytometry; format: functional; method in brief: as §1
MDA-MB-231 [6] = experiment: Induction of apoptosis in human MDA-MB-231 cells assessed as early apoptotic cells at 1 uM after 24 hrs by Annexin V-FITC/PI dual staining based flow cytometry (reference value: 0.3%); format: functional
MDA-MB-231 [7] = experiment: Cytotoxicity against human MDA-MB-231 cells assessed as growth inhibition after 72 hrs by MTT assay; format: functional, cell-based; conditions: MDA-MB-231, 72 h; method in brief: as §2
A549 [8] = experiment: Induction of apoptosis in human A549 cells assessed as viable cells at 2 uM after 24 hrs by Annexin V-FITC/PI dual staining based flow cytometry (reference value: 85%); format: functional; conditions: A549, 24 h, read-out: Activity
MDA-MB-231 (human) [9] = experiment: Induction of apoptosis in human MDA-MB-231 cells assessed as early apoptotic cells at 2 uM after 24 hrs by Annexin V-FITC/PI dual staining based flow cytometry (reference value: 5.3%)
A549 [10] = experiment: Cell cycle arrest in human A549 cells assessed as accumulation at G2/M phase at 2 uM after 24 to 48 hrs by propidium iodide staining based flow cytometry (reference value: 22.3 to 31%); format: functional; method in brief: as §1
MDA-MB-231 (human) [11] = experiment: Induction of apoptosis in human MDA-MB-231 cells assessed as late apoptotic cells at 2 uM after 24 hrs by Annexin V-FITC/PI dual staining based flow cytometry (reference value: 4.5%)
A549 [12] = experiment: Disruption of mitochondrial membrane potential in human A549 cells after 48 hrs by Rhodamine-123 staining based spectrofluorometry; format: functional, cell-based
Method in brief: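 Cells were seeded at 5×10^5 cells/mL overnight and treated with 0.5, 1 and 2 µM compound; the methods say 24 h and the results text says 48 h. Trypsinised cells were washed and stained with rhodamine-123 (2 µM in PBS) for 30 min at room temperature in the dark, washed and read by spectrofluorometer. Data are mean ± SD of three independent experiments.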

MDA-MB-231 [13] = experiment: Induction of apoptosis in human MDA-MB-231 cells assessed as early apoptotic cells at 0.5 uM after 24 hrs by Annexin V-FITC/PI dual staining based flow cytometry (reference value: 0.3%); format: functional
A549 [14] = experiment: Induction of apoptosis in human A549 cells assessed as late apoptotic cells at 0.5 uM after 24 hrs by Annexin V-FITC/PI dual staining based flow cytometry (reference value: 4.5%); format: functional
MDA-MB-231 [15] = experiment: Induction of reactive oxygen species generation in human MDA-MB-231 cells at 0.5 to 2 uM after 48 hrs by carboxy-DCFDA staining based spectrofluorometry relative to control; format: functional
MDA-MB-231 [16] = experiment: Cell cycle arrest in human MDA-MB-231 cells assessed as accumulation at S phase at 1 uM after 24 to 48 hrs by propidium iodide staining based flow cytometry (reference value: 4.6%); format: functional; method in brief: as §1
MDA-MB-231 [17] = experiment: Cell cycle arrest in human MDA-MB-231 cells assessed as accumulation at S phase at 0.5 uM after 24 to 48 hrs by propidium iodide staining based flow cytometry (reference value: 4.6%); format: functional; method in brief: as §1
MCF7 = experiment: Cytotoxicity against human MCF7 cells assessed as growth inhibition after 72 hrs by MTT assay; format: functional, cell-based; conditions: MCF7, 72 h; method in brief: as §2
MDA-MB-231 [18] = experiment: Cell cycle arrest in human MDA-MB-231 cells assessed as accumulation at G2/M phase at 2 uM after 24 to 48 hrs by propidium iodide staining based flow cytometry (reference value: 20.2%); format: functional; method in brief: as §1
A549 [19] = experiment: Induction of apoptosis in human A549 cells assessed as viable cells at 1 uM after 24 hrs by Annexin V-FITC/PI dual staining based flow cytometry (reference value: 85%); format: functional; conditions: A549, 24 h, read-out: Activity
A549 [20] = experiment: Induction of apoptosis in human A549 cells assessed as necrotic cells at 0.5 uM after 24 hrs by Annexin V-FITC/PI dual staining based flow cytometry (reference value: 5.2%); format: functional
A549 [21] = experiment: Cytotoxicity against human A549 cells assessed as inhibition of colony formation after 24 hrs by methylene blue staining-based assay; format: functional, cell-based
Method in brief: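 Clonogenic assay. Cells were plated at 500 per well and allowed to adhere 24 h. Compound was added at 0.1, 1 and 10 µM for 24 h, then medium was replaced and cells grown a further 14 days. Colonies were fixed with 4% paraformaldehyde, stained with 0.5% methylene blue in PBS for 30 min, rinsed and photographed.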

MDA-MB-231 [22] = experiment: Cell cycle arrest in human MDA-MB-231 cells assessed as accumulation at G0/G1 phase at 1 uM after 24 to 48 hrs by propidium iodide staining based flow cytometry (reference value: 74.4%); format: functional; method in brief: as §1
MDA-MB-231 [23] = experiment: Induction of apoptosis in human MDA-MB-231 cells assessed as viable cells at 2 uM after 24 hrs by Annexin V-FITC/PI dual staining based flow cytometry (reference value: 91%); format: functional; conditions: MDA-MB-231, 24 h, read-out: Activity
A549 [24] = experiment: Induction of apoptosis in human A549 cells assessed as late apoptotic cells at 1 uM after 24 hrs by Annexin V-FITC/PI dual staining based flow cytometry (reference value: 4.5%); format: functional
MDA-MB-231 [25] = experiment: Induction of apoptosis in human MDA-MB-231 cells assessed as late apoptotic cells at 0.5 uM after 24 hrs by Annexin V-FITC/PI dual staining based flow cytometry (reference value: 6.2%); format: functional

O=C1c2ccccc2Nc2ccccc2N1Cc1cn(Cc2ccccc2)nn1
Activity (A549 [1]): 15.3% | IC50 [2]: 6.97 µM | inhibition (A549 [3]): Dose-dependent effect | Activity (MDA-MB-231 [4]): 33.3% | Activity (MDA-MB-231 [5]): Dose-dependent effect | Activity (MDA-MB-231 [6]): 14.2% | IC50 (MDA-MB-231 [7]): 0.73 µM | viability at 2 µM (A549 [8]): 63.8% | Activity (MDA-MB-231 (human) [9]): 15.4% | Activity (A549 [10]): 51.3% | Activity (MDA-MB-231 (human) [11]): 17% | Activity (A549 [12]): Dose-dependent effect | Activity (MDA-MB-231 [13]): 16.8% | Activity (A549 [14]): 12.7% | fold change (FC) (MDA-MB-231 [15]): 2.09 | Activity (MDA-MB-231 [16]): 6.7% | Activity (MDA-MB-231 [17]): 1.2% | IC50 (MCF7): 7.29 µM | Activity (MDA-MB-231 [18]): 63.4% | viability at 1 µM (A549 [19]): 72% | Activity (A549 [20]): 2.5% | inhibition (A549 [21]): Dose-dependent effect | Activity (MDA-MB-231 [22]): 60.1% | viability at 2 µM (MDA-MB-231 [23]): 62% | Activity (A549 [24]): 10.7% | Activity (MDA-MB-231 [25]): 10.1%
